Our source for the Activity, inhibition and IC50 values is ChEMBL document CHEMBL2396552, “Novel inhibitors of a Grb2 SH3C domain interaction identified by a virtual screen” (Bioorg Med Chem, 2013).

For assay [1], the target named is T1, Growth factor receptor-bound protein 2 (Homo sapiens, UniProt P62993). Nature of the assay: Binding affinity to GST-tagged Grb2 SH3C domain (unknown origin) using biotinylated Gab2b peptide as substrate at 5 mM by SDS-PAGE analysis. In short, it runs like this:
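Purified GST–Grb2 SH3C (10 µg/sample) was pre-incubated with compound at 5 mM, in duplicate, for 2 h at 4 °C. Streptavidin beads carrying biotinylated Gab2b peptide were then added for 30 min. After PBS-T washes, bound protein was resolved by SDS-PAGE, Coomassie-stained and scored by densitometry relative to the no-inhibitor control (100%).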
Target sequence in this assay (P62993 whole entry, looked up, the tested form may be a part): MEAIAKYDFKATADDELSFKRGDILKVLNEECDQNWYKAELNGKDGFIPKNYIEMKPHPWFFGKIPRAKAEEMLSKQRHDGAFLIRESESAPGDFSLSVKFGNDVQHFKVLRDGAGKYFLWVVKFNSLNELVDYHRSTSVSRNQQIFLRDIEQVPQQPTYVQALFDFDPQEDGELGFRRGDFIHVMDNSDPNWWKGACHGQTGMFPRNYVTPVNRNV

The target in assay [2] is T1, Growth factor receptor-bound protein 2. Nature of the assay: Binding affinity to wild type human Grb2 SH3C domain at > 200 uM by SPR assay. Background: SPR reads the build-up and loss of mass on a sensor chip optically.
Target sequence in this assay (P62993 whole entry, looked up, the tested form may be a part): as above
The target is the same in assay [3]. Nature of the assay: Binding affinity to wild type human Grb2 SH3C domain at 50 to 100 uM by SPR assay. The gist of the method:
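Untagged Grb2 SH3C was amine-coupled to a CM5 chip at about 1500 RU. Compounds at 50 and 100 µM in HBS-N (10 mM Hepes pH 7.4, 150 mM NaCl) with 5% DMSO and 0.01% Tween 20 were injected for 120 s at 40 µL/min and 25 °C. Responses were double-referenced. Binders were defined by a response of at least 5 RU at 100 µM, derived from a KD cutoff of ≤1 mM.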
Target sequence in this assay (P62993 whole entry, looked up, the tested form may be a part): as above

Assay [4] shares this target. The assay is described as follows: Inhibition of GST-tagged Grb2 SH3C domain (unknown origin)-Gab2 interaction up to 20 mM incubated 2 hrs prior to biotinylated Gab2b peptide addition measured after 30 mins by SDS-PAGE analysis. The gist of the method: (§1)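 Concentration-response format of the bead pull-down. GST–Grb2 SH3C (10 µg) was pre-incubated 2 h at 4 °C with increasing compound concentrations in Tris pH 7.5 buffer containing 5% DMSO. Biotin-Gab2b peptide–streptavidin beads were added for 30 min. Bound protein was measured by SDS-PAGE/Coomassie densitometry, normalized to the no-inhibitor sample, and fitted to a sigmoidal inhibition model by nonlinear regression. Gels represent 4–6 repeats.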
Target sequence in this assay (P62993 whole entry, looked up, the tested form may be a part): as above

The target is the same in assay [5]. Nature of the assay: Binding affinity to Grb2 SH3C domain (unknown origin) at 1 mM by isothermal titration calorimetry. In short, it runs like this: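 ITC at 25 °C used 20 µM purified Grb2 SH3C in the cell, in 50 mM Hepes pH 7.5, 50 mM NaCl, 0.5% DMSO. Compound at 1 mM in the same buffer was titrated in: one 4 µL injection followed by 18 injections of 15 µL.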
A general note: Isothermal titration calorimetry measures the heat released or taken up as one component is titrated into another.
Target sequence in this assay (P62993 whole entry, looked up, the tested form may be a part): as above

The target is the same in assay [6]. The assay is described as follows: Competitive inhibition of GST-tagged Grb2 SH3C domain (unknown origin)-Gab2 interaction incubated 2 hrs prior to biotinylated Gab2b peptide addition measured after 30 mins by SDS-PAGE analysis. In short, it runs like this: as §1
Target sequence in this assay (P62993 whole entry, the tested form may be a part): as the sequence (P62993 whole entry, looked up, the tested form may be a part) above

Activity calls are given as the source filed them. Bounds are passed on as bounds.

The molecule `Nc1n[nH]c2cc(O)[nH]c(=O)c12` gave an Activity in assay [1] of more than 20%.

As to `Cn1c(CCNC(=N)CSS(=O)(=O)O)nc2ccccc21`, the outcome in assay [1] was inactive.

Take `CC1(C)N=C(N)N=C(N)N1c1cccc(OCC#N)c1`: the outcome in assay [2] and in assay [3] was Active. Further, in assay [1], the Activity was more than 20%. Besides, the inhibition result in assay [4] was “Active”.

`NC1=NS(=O)(=O)Nc2nn(-c3ccccc3)nc21`: the result in assay [1] was inactive.

Consider `CC1(C)N=C(N)N=C(N)N1c1cccc(CO)c1`, for which the outcome in assay [1] was inactive.

With `C1CN=C(C2=NCCCN2)NC1`, the result in assay [1] was inactive.

`NC[C@@H]1[C@@H](CN)[C@H]2C=C[C@@H]1CC2`: the Activity in assay [1] is more than 20%.

As to `CC1(C)N=C(N)N=C(N)N1c1cc(C(F)(F)F)cc(C(F)(F)F)c1`, the result in assay [1] was inactive.

Regarding `CC(CC(=N)N)NC(=O)C1CCC(N)=N1` (configuration not stated), the outcome in assay [1] was inactive.

With `NC=C1C(=O)NC(=O)NC1=O`, the outcome in assay [1] was inactive.

Turning to `Nc1nc(N)n(Cc2ccc3c(c2)OCO3)n1`, in assay [1], the outcome was inactive.

As for `NC1CCC(NC2CCC(N)CC2)CC1` (configuration not stated), the Activity in assay [1] is more than 20%. Further, the outcome in assay [3] was Active.

With `N=C(NCCN)C(=N)NCCN`, in assay [1], the result was inactive.

Usually IC50 stands for the concentration needed to halve the response being measured. Read a low IC50 as higher potency. Take `CC1(C)N=C(N)N=C(N)N1c1cccc(/C=C/C=C/c2cccc([N+](=O)[O-])c2)c1`: in assay [5], the result was inactive. The result in assay [2] and in assay [3] was Active. Further, the Activity in assay [1] is more than 20%. The molecule also came in with an IC50 in assay [6] of 0.32 mM.

On to `Cc1cnc2c(c1)CCCC2C(N)=S` (configuration not stated), for which the Activity in assay [1] is more than 20%.

`CN1C[C@@H]2[C@@H](N)N=C(N)N[C@@H]2C1(C)C`: the result in assay [1] was inactive.

Take `Nc1nc(N)c2cnnn2n1`: the result in assay [1] was inactive.

Regarding `Cn1cnc(N)c2ncnc1-2`, the outcome in assay [1] was inactive.

Molecule `N=C(NC1CCC(C2CCC(N)CC2)CC1)C(=N)NC1CCC(C2CCC(N)CC2)CC1` (configuration not stated) had an Activity in assay [1] of more than 20%. Also, in assay [3], the outcome was Active.

For `Nc1n[nH]c(=O)n2ncnc12`, in assay [1], the outcome was inactive.

As to `CC1(C)N=C(N)N=C(N)N1c1cccc(OCc2cccc(N)c2)c1`, the result in assay [1] was inactive. For the same molecule, the outcome in assay [3] was Active.

As to `Cc1nnc2c3nccnc3c(N)nn12`, the outcome in assay [1] was inactive.

In the case of `Nc1nsc2nc3ccccc3cc12`, the outcome in assay [1] was inactive.

Turning to `C/C(=N\NC(=N)N)c1cnc(C)nc1C`, the outcome in assay [1] was inactive.

As for `Cc1ccc(C(/C=C/c2ccccc2)=N/NC(=N)N)cc1`, in assay [1], the Activity is more than 20%. Moreover, the result in assay [3] was Active.

Regarding `CN1CC(=O)N=C(N)N=C1N`, in assay [1], the result was inactive.

In the case of `Cn1c(N)nc2nc[nH]c2c1=O`, the result in assay [1] was inactive.

`N=C(NC1=NCCN1)C(=N)NC1=NCCN1`: in assay [1], the outcome was inactive.

For `CC(=O)c1ccc(/N=N/c2c(N)nc(N)nc2N)cc1`, the Activity in assay [1] was more than 20%. Besides, the outcome in assay [3] was Active.

For `CC1(C)N=C(N)N=C(N)N1c1cccc(CCCCc2cccc(N)c2)c1`, the outcome in assay [5] was inactive. The result in assay [2] and in assay [3] was Active. Moreover, the Activity in assay [1] was more than 20%. The molecule also came in with a half-maximal inhibitory concentration (IC50) in assay [6] of 5.7 mM.

In the case of `CC1(C)N=C(N)N=C(N)N1c1cccc(OCCOc2cccc(N)c2)c1`, in assay [1], the outcome was inactive. Also, the outcome in assay [3] was Active.

In the case of `Cc1ccc(O)c(C2CC(=O)NC(N)=N2)c1` (configuration not stated), in assay [1], the result was inactive. In addition, the outcome in assay [3] was Active.

Consider `NC(C(=O)O)C(O)c1c[nH]cn1` (configuration not stated), for which the result in assay [1] was inactive.

Take `NCCN1CCN=C1C1=NCCN1CCN`: in assay [1], the outcome was inactive.
